Reference: ChEMBL document CHEMBL2073777, “Characterization of ochratoxin A transport by human organic anion transporters” (Life Sci, 2001)

What was measured:
Assay type in all cases: functional, cell-based
[1] = target: T1, Solute carrier family 22 member 6 (Homo sapiens, UniProt Q4U2R8); assay: TP_TRANSPORTER: inhibition of Ochratoxin A uptake (OTA: 1 uM, Aspartame: 200 uM) in OAT1-expressing S2 cells; conditions: s2, 200 µM
T1 sequence (Q4U2R8 whole entry): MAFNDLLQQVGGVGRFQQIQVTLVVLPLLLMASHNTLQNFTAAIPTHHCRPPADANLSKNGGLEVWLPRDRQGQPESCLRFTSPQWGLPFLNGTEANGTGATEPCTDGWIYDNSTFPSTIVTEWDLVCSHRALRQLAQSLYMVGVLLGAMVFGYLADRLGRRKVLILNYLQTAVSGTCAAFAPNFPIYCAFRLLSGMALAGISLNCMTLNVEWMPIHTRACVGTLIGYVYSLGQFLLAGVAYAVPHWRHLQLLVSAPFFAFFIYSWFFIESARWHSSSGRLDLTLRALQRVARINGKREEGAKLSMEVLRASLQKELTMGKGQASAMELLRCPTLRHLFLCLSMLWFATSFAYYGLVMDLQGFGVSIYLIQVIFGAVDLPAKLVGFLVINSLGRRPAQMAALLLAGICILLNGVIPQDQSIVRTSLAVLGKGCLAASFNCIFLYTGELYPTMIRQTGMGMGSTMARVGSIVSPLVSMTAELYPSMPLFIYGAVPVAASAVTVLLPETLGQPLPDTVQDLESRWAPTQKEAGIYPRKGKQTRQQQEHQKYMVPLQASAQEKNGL
Procedure, shortened: (§1)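 Mouse proximal tubule second-segment (S2) cells stably expressing human OAT1 or OAT3. Uptake of [³H]-labelled ochratoxin A was measured with and without added OAT substrates as inhibitors.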

[2] = target: T2, Organic anion transporter 3 (Homo sapiens, UniProt Q8TCC7); assay: TP_TRANSPORTER: inhibition of Ochratoxin A uptake (OTA: 1 uM, Aspartame: 200 uM) in OAT3-expressing S2 cells; conditions: s2, 200 µM; procedure, shortened: as §1
T2 sequence (Q8TCC7 whole entry): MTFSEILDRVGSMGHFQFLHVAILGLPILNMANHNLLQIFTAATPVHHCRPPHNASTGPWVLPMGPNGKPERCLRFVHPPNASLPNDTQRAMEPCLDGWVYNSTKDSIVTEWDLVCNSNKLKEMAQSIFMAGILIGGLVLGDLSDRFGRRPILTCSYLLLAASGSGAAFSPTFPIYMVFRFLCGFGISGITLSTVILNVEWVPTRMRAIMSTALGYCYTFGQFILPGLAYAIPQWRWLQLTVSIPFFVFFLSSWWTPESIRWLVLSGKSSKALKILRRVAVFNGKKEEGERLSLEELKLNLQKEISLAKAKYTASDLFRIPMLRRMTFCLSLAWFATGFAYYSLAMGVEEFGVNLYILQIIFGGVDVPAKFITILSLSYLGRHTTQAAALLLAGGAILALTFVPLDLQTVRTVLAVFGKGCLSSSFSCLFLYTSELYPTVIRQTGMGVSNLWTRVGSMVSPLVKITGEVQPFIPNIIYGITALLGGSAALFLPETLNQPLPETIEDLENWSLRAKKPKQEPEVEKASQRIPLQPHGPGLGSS

[3] = target: T3, OAT3 (Organic anion transporter 3) (Homo sapiens, UniProt Q8TCC7); assay: TP_TRANSPORTER: uptake in OAT3-expressing S2 cells; conditions: mouse, S2 cells that express OAT3
T3 sequence (Q8TCC7 whole entry): T2 sequence (Q8TCC7 whole entry)
Procedure, shortened: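 S2 proximal tubule cells from mice stably expressing human OAT3. [³H]-ochratoxin A uptake was followed over time and concentration, and the apparent Km was taken from the saturable uptake.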

[4] = target: T2, Organic anion transporter 3; assay: TP_TRANSPORTER: inhibition of Ochratoxin A uptake in OAT3-expressing S2 cells
[5] = target: T1, Solute carrier family 22 member 6; assay: TP_TRANSPORTER: inhibition of Ochratoxin A uptake (OTA: 1 uM, Indomethacin: 200 uM) in OAT1-expressing S2 cells; conditions: mouse, s2, 200 µM; procedure, shortened: as §1
[6] = target: T2, Organic anion transporter 3; assay: TP_TRANSPORTER: inhibition of Ochratoxin A uptake (OTA: 1 uM, Indomethacin: 200 uM) in OAT3-expressing S2 cells; conditions: mouse, s2, 200 µM; procedure, shortened: as §1
[7] = target: T2, Organic anion transporter 3; assay: TP_TRANSPORTER: inhibition of Ochratoxin A uptake (OTA: 1 uM, PCG: 200 uM) in OAT3-expressing S2 cells; conditions: mouse, s2, 200 µM; procedure, shortened: as §1

For `COC(=O)[C@H](Cc1ccccc1)NC(=O)[C@@H](N)CC(=O)O`, the Activity [1] was “is not an inhibitor [-]” and the Activity [2] was “is not an inhibitor [-]”.
For `C[C@@H]1Cc2c(Cl)cc(C(=O)N[C@@H](Cc3ccccc3)C(=O)O)c(O)c2C(=O)O1` [3R14S-OCHRATOXIN A], the Km [3] was 0.75 µM.
In the case of `CC1=C2C(=CO[C@H](C)[C@H]2C)C(O)=C(C(=O)O)C1=O` [CITRININ], the Ki [4] is reported as 15.4 µM.
`COc1ccc2c(c1)c(CC(=O)O)c(C)n2C(=O)c1ccc(Cl)cc1` [INDOMETHACIN] was tested, and the Activity [5] was “inhibitor [(at a rough estimate) 25 % of control]” and the Activity [6] was “inhibitor [(at a rough estimate) 15 % of control]”.
For `CCCCCCCC(=O)O` [OCTANOIC ACID], the Ki [4] was 8.6 µM.
`CC1(C)S[C@@H]2[C@H](NC(=O)Cc3ccccc3)C(=O)N2[C@H]1C(=O)O` [PENICILLIN G] was tested, and the Activity [7] was “inhibitor [(at a rough estimate) 35 % of control]”.
`CN1C(C(=O)Nc2ccccn2)=C(O)c2ccccc2S1(=O)=O` [PIROXICAM] gave a Ki [4] of 4.88 µM.
